In ChEMBL document CHEMBL4392864, “Diketopiperazine-Type Alkaloids from a Deep-Sea-Derived Aspergillus puniceus Fungus and Their Effects on Liver X Receptor α” (J Nat Prod, 2019):
Activity calls are given as the source filed them. No cut-off for these calls is given here.

What was measured:
[1] = molecular target: T1, Tyrosine-protein phosphatase non-receptor type 9 (Homo sapiens, UniProt P43378); assay: Inhibition of recombinant human MEG2 expressed in Escherichia coli […] preincubated for 15 mins followed by substrate addition and measured after 60 mins
T1 sequence (P43378 whole entry): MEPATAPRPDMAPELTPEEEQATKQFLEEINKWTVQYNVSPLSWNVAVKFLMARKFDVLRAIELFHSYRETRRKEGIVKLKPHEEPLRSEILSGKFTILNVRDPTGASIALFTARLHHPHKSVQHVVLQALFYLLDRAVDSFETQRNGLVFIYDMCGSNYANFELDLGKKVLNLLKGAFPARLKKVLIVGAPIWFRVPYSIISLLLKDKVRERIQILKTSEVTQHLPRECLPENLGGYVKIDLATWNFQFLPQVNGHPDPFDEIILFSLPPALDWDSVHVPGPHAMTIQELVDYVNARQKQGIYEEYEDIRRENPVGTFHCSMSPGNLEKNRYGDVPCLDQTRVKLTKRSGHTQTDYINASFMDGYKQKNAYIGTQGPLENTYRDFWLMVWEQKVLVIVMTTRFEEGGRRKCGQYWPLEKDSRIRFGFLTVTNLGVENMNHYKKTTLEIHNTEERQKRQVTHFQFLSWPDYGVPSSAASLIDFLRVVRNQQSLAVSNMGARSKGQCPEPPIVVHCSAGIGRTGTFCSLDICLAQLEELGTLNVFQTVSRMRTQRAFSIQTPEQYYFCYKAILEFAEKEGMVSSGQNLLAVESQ
Summary of the method: (§1)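 Recombinant human phosphatases were expressed in E. coli and purified. Enzyme and compound were preincubated for 15 min at room temperature in pH 6.5 buffer (50 mM HEPES, 100 mM NaCl, 1 mM EDTA, 1 mM DTT). Buffer containing 50 mM pNPP was then added and the mix incubated for 60 min at 37 °C. Product p-nitrophenol was read at 405 nm. Assays were run in triplicate and IC50 derived.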

[2] = molecular target: T2, Tyrosine-protein phosphatase non-receptor type 2 (Homo sapiens, UniProt P17706); assay: Inhibition of recombinant human TCPTP expressed in Escherichia coli […] preincubated for 15 mins followed by substrate addition and measured after 60 mins; summary of the method: as §1
T2 sequence (P17706 whole entry): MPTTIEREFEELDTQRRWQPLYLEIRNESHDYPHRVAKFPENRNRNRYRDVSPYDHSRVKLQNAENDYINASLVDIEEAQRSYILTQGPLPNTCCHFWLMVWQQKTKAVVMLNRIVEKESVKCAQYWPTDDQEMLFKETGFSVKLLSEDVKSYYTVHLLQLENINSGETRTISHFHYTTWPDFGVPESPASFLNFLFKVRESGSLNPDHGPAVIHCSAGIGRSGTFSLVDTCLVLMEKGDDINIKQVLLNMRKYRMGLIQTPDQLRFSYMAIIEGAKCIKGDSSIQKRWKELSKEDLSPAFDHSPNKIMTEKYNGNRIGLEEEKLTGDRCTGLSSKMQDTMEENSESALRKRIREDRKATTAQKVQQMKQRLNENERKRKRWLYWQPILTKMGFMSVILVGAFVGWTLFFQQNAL

[3] = molecular target: T3, Tyrosine-protein phosphatase non-receptor type 11 (Homo sapiens, UniProt Q06124); assay: Inhibition of recombinant human SHP2 expressed in Escherichia coli […] preincubated for 15 mins followed by substrate addition and measured after 60 mins; summary of the method: as §1
T3 sequence (Q06124 whole entry): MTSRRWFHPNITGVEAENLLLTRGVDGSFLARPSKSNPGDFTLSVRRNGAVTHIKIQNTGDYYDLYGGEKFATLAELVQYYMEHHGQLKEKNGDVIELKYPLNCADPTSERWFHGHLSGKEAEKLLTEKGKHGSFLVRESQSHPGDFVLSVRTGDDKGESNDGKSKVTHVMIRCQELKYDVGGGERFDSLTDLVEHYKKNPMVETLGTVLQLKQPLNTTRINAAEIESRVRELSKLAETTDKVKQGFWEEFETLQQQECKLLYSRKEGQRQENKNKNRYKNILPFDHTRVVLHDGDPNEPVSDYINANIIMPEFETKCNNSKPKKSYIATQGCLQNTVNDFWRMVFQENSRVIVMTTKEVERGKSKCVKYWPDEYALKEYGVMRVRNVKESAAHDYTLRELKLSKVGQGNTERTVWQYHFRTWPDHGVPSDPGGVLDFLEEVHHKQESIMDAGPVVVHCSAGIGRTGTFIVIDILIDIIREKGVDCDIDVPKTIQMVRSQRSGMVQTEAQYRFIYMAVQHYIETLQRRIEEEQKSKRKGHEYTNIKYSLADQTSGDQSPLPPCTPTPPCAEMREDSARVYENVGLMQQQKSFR

[4] = tested on: Pyricularia oryzae; assay: Antifungal activity against Pyricularia oryzae HNM 1003 assessed as growth inhibition at 0.6 mM measured after 48 hrs by microbroth dilution method; format: functional; settings: HNM 1003, 48 h, read-out: GI
[5] = tested on: Curvularia australiensis; assay: Antifungal activity against Curvularia australiensis BY01 assessed as growth inhibition at 0.6 mM measured after 48 hrs by microbroth dilution method; format: functional; settings: BY01, 48 h, read-out: GI
Summary of the method: (§2)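 Fungi were grown on PDA plates for 6−8 days at 30 °C, then the mycelia were moved into PD medium and filtered through cotton to give a spore suspension. Each well held PD medium, sample from a 10 mg/mL DMSO stock at about 0.6 mM, and spores (1 × 10^6 CFU). DMSO served as the negative control. OD600 was read at 0 and 48 h at 28 °C and percent growth inhibition calculated.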

[6] = molecular target: L-lactate dehydrogenase A chain (Homo sapiens) (UniProt P00338); assay: Inhibition of recombinant human LDHA expressed in Escherichia coli […] preincubated for 15 mins followed by substrate addition and measured after 60 mins
[7] = tested on: Fusarium oxysporum; assay: Antifungal activity against Fusarium oxysporum HNM 1003 assessed as growth inhibition at 0.6 mM measured after 48 hrs by microbroth dilution method; format: functional; settings: HNM 1003, 48 h, read-out: GI; summary of the method: as §2
[8] = tested on: Colletotrichum gloeosporioides; assay: Antifungal activity against Colletotrichum gloeosporioides HNM 1003 assessed as growth inhibition at 0.6 mM measured after 48 hrs by microbroth dilution method; format: functional; settings: HNM 1003, 48 h, read-out: GI; summary of the method: as §2
[9] = molecular target: Tyrosine-protein phosphatase non-receptor type 6 (Homo sapiens, UniProt P29350); assay: Inhibition of recombinant human SHP1 expressed in Escherichia coli […] preincubated for 15 mins followed by substrate addition and measured after 60 mins; summary of the method: as §1
[10] = molecular target: T4, Tyrosine-protein phosphatase non-receptor type 1 (Homo sapiens, UniProt P18031); assay: Inhibition of recombinant human PTP1B expressed in Escherichia coli […] preincubated for 15 mins followed by substrate addition and measured after 60 mins; summary of the method: as §1
T4 sequence (P18031 whole entry): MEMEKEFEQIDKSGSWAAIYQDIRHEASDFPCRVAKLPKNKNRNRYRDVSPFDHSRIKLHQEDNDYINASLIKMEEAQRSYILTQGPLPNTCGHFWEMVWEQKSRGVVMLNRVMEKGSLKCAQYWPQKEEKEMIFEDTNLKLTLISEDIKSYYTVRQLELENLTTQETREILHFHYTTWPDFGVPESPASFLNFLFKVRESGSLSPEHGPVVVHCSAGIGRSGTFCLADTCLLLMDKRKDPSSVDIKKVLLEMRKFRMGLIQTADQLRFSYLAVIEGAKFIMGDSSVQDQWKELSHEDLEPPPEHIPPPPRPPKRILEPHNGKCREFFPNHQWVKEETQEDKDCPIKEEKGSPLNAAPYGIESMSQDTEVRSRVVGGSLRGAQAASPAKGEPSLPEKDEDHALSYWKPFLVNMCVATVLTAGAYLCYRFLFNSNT

[11] = molecular target: T5, Oxysterols receptor LXR-alpha (Homo sapiens, UniProt Q13133); assay: Transactivation of recombinant GAL4-fused human LXRalpha LBD (163 to 447 residues) expressed in human L02 cells measured after 24 hrs by luciferase reporter gene assay; format: cell-based
T5 sequence (Q13133 whole entry): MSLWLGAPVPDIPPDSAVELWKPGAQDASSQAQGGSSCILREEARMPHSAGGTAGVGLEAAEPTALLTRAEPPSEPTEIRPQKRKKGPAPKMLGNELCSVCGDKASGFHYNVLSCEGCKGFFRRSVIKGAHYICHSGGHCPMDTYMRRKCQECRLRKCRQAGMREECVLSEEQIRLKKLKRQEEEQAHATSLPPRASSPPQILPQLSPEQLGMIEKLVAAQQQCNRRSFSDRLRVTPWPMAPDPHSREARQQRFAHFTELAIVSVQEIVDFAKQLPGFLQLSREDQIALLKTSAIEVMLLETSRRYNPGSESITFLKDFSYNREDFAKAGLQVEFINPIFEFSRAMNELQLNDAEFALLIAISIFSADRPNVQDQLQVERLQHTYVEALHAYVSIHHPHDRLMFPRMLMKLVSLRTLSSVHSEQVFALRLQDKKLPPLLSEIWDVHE

[12] = molecular target: Indoleamine 2,3-dioxygenase 1 (Homo sapiens, UniProt P14902); assay: Inhibition of recombinant human IDO1 expressed in Escherichia coli […] preincubated for 15 mins followed by substrate addition and measured after 60 mins
Indoleamine 2,3-dioxygenase 1, sequence (P14902 whole entry): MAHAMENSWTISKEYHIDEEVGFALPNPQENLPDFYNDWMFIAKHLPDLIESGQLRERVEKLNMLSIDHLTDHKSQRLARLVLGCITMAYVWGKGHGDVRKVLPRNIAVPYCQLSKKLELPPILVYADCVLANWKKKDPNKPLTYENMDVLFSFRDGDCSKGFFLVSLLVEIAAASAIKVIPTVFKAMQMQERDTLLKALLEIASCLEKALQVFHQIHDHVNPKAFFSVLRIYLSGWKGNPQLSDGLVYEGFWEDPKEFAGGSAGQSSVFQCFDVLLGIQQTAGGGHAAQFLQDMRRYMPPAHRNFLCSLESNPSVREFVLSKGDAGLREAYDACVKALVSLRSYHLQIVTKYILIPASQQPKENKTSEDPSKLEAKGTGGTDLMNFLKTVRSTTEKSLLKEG

Tyrosine-protein phosphatase non-receptor type 6, sequence (P29350 whole entry): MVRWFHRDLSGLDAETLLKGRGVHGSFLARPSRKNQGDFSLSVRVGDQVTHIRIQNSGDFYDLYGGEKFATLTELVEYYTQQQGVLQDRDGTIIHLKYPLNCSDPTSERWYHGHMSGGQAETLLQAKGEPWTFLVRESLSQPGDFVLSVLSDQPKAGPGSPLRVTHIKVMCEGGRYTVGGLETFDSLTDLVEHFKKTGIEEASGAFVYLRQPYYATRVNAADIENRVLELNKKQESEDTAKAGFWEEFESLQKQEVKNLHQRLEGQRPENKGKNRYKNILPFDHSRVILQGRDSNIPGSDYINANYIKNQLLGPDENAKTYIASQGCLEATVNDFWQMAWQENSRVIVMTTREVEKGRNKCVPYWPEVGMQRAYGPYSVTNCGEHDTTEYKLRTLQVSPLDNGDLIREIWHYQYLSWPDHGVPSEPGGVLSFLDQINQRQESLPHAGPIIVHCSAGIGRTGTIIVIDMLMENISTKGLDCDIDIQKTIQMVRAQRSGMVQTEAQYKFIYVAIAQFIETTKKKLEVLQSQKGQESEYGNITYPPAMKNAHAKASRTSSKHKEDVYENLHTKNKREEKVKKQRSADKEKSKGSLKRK

C[C@@H]1C(=O)N/C(=C\c2ccccc2)c2nc3c(O)cccc3c(=O)n21
IC50 [1]: 14 to 87 µM | IC50 [2]: 14 to 87 µM | IC50 [3]: 14 to 87 µM | inhibition of growth at 600 µM [4]: < 50% | inhibition of growth at 600 µM [5]: < 50% | inhibition [6]: inactive | inhibition of growth at 600 µM [7]: < 50% | inhibition of growth at 600 µM [8]: < 50% | IC50 [9]: 14 to 87 µM | IC50 [10]: 14 to 87 µM | EC50 [11]: 1.7 µM | IC50 [12]: 14 to 87 µM
